Experimental data as given in ChEMBL document CHEMBL3351370, “Straightforward entry to pyrido[2,3-d]pyrimidine-2,4(1H,3H)-diones and their ADME properties” (Bioorg Med Chem, 2014).
≈ marks a conversion by molar mass, not a printed value.

Legend:
[1] = system: Liver microsome; test: Stability in human liver microsomes assessed as metabolite formation at 8 uM at 37 degC in presence of NADPH and glucose-6-phosphate; assay type: ADME
Summary of the method: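 Compound 8 µM with pooled human liver microsomes (45 donors, 0.5 mg protein/ml) in 0.1 M phosphate buffer pH 7.4 with 3 mM MgCl₂. Started by adding NADPH (1 mM) and glucose-6-phosphate (3 mM). 37 °C, 350 rpm. Aliquots at 0, 10, 20 and 30 min quenched in acetonitrile. Parent compound measured by HPLC-UV/fluorescence as % remaining; Clint from in vitro t1/2 method, scaled to human hepatic Clint.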

[2] = system: Liver microsome; test: Stability in human liver microsomes assessed as metabolite formation at 8 uM at 37 degC in absence of NADPH and glucose-6-phosphate; assay type: ADME
Summary of the method: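 Negative control. Compound 8 µM with pooled human liver microsomes (45 donors, 0.5 mg protein/ml) in 0.1 M phosphate buffer pH 7.4 with 3 mM MgCl₂, without NADPH and glucose-6-phosphate. 37 °C, 350 rpm. Aliquots taken at 0, 10, 20 and 30 min and quenched in acetonitrile. Parent compound measured by HPLC (UV or fluorescence).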

[3] = Thermodynamic solubility in FaSSIF medium after 24 hrs by UV detection and HPLC method; assay type: physicochemical; conditions: read-out: Therm_solubility
Summary of the method: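 Excess solid added to FaSSIF (SIF powder in phosphate buffer), shaken 24 h at 175 rpm and 37 °C, then centrifuged at 20,817g for 15 min. Supernatant quantified by HPLC with UV detection. n = 3.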

[4] = Apparent permeability in human Caco2 cells; assay type: ADME, cell-based; conditions: Caco-2

Structure (SMILES)	Drug metabolism [1]	Stability [2]	Stability [1]	solubility thermodynamic at 24 h [3] [µM]	Papp [4] [×10⁻⁶ cm/s]
C=CCNC(=O)c1cccnc1NC(C)(C)CC(C)(C)C	metabolite_detected	Stable	–	–	–
C=CCn1c(=O)c2cccnc2n(C2CCCCC2)c1=O	–	Stable	Stable	–	–
C=CCOC(=O)c1cccnc1NC12CC3CC(CC(C3)C1)C2	metabolite_detected	Stable	–	20.7 (≈ 6.47 µg/mL)	1.2
O=C(NC1CCCCC1)c1cccnc1NC1CCCCC1	metabolite_detected	Stable	–	–	–
COc1ccc2c(c1)c(CC(=O)O)c(C)n2C(=O)c1ccc(Cl)cc1 [INDOMETHACIN]	–	–	–	–	93.3
C=CCNC(=O)c1cccnc1NCC=C	–	Stable	Stable	–	–
O=c1c2cccnc2n(Cc2ccccc2)c(=O)n1Cc1ccccc1	–	Stable	Stable	–	–

Now from value to compound:

Drug metabolism [1]	Stability [2]	Stability [1]	solubility thermodynamic at 24 h [3] [µM]	Papp [4] [×10⁻⁶ cm/s]	Structure (SMILES)
–	Stable	Stable	–	–	CCCn1c(=O)c2cccnc2n(CCC)c1=O
metabolite_detected	Stable	–	–	–	CC(C)CCn1c(=O)c2cccnc2n(CCC(C)C)c1=O
–	Stable	Stable	–	–	CC(C)CCNC(=O)c1cccnc1NCCC(C)C
–	Stable	Stable	–	–	C=CCn1c(=O)c2cccnc2n(CC=C)c1=O
